LMPTP block: blocks human LMPTP phosphatase; P24666; recombinant LMPTP-A, OMFP fluorogenic substrate, fluorescence intensity; inhibition, % at 20 µM; hit rate 0.22% among 360,000; AID 651560;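 active = compounds that cut the enzyme signal by at least half of the control window in the single-dose screen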;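 also: plate controls were DMSO wells with enzyme plus substrate for no effect and substrate without enzyme for full effect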
Target sequence (P24666 whole entry, looked up): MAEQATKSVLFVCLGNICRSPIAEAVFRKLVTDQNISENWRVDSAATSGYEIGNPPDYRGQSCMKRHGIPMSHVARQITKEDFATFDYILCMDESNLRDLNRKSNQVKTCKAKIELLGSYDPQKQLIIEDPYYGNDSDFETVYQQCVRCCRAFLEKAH
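Test system – LMPTP-A enzyme · Amount – LMPTP-A at 0.625 nM final in the reaction · Buffer or medium – Bis-Tris pH 6.0, DTT, detergent · Reagent – OMFP 400 µM · Doses – single 20 µM dose · Schedule – reaction 50 min, room temperature, dark · Detection – fluorescence intensity of OMFP turnover product · Evaluation – percent inhibition versus substrate-only and uninhibited controls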
SUMO HTRF inh: SUMOylation inhibition; HTRF SUMOylation assay, SAE1/SAE2 + UBC9, in vitro; inhibition, % at 35 µM; hit rate 0.36% among 290,000; AID 2006; in the data active = inhibition above about 50%, passing the limit was not always enough
Target sequence (P63279 whole entry, looked up): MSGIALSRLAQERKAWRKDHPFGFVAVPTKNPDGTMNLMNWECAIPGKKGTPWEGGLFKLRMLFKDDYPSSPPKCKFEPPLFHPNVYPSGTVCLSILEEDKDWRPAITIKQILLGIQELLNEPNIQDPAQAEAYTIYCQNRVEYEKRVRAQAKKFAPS
SUMO1 PPI mod: alters human SUMO1 binding to SIM partners | P63165 | inhibition, % at 20 µM | hit rate 0.33% among 360,000 | SUMO1 binding to a labelled peptide, TR-FRET, 1 h; in the data active = inhibition above about 37%
Target sequence (P63165 whole entry, looked up): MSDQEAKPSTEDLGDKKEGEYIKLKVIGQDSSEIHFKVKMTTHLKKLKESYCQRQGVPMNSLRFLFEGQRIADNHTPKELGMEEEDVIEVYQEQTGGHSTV
Scp1 inh: Scp-1 (human) phosphatase inhibition; hit rate 0.88% among 340,000; Recombinant Scp1, phosphopeptide, malachite green phosphate absorbance; Q9GZU7; inhibition, % at 20 µM; AID 493091;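 active = inhibition above about 50% at 20 µM, limit read from the data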;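 also: plate controls were DMSO wells with enzyme for no effect and wells lacking enzyme for full effect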
Target sequence (Q9GZU7 76-261 limits assumed): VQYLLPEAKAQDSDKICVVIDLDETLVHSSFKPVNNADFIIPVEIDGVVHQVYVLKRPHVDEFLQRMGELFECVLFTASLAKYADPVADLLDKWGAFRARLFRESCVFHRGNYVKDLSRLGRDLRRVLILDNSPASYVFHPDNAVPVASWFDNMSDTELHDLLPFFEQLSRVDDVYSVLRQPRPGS
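Times: enzyme reaction 45 min at room temperature, colour 5 min, stabilisation 30 min. Material: SCP-1 catalytic fragment, aa 76-261. Medium: Acidic Tris acetate buffer with magnesium and detergent. Signal: colorimetric free-phosphate detection, absorbance 630 nm. Read-out basis: % inhibition of SCP-1 phosphate liberation. Reagent: Phosphorylated 17-residue peptide substrate.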
STEP inh: STEP (human) phosphatase inhibition; P54829; recombinant STEP, OMFP fluorogenic substrate, fluorescence; inhibition, % at 20 µM; hit rate 0.25% among 360,000; AID 588621;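 active = inhibition at 20 µM, scaled per plate between control wells, above about 37%, limit read from the data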;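 also: 0% = DMSO with enzyme and substrate and 100% = substrate only without enzyme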
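System: STEP (striatal-enriched tyrosine phosphatase) enzyme, cell-free; medium: Bis-Tris pH 6.0 buffer with DTT, detergent; dosing: 20 µM, 1% DMSO; times: reaction 20 min, ambient temperature; detection: fluorescence, 480/540 nm; read-out basis: normalized % inhibition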
DNMT1 inh: inhibitors of human DNMT1; DNMT1 molecular beacon, Hinp1I cleavage, fluorescence; hit rate 0.83% among 360,000; inhibition (reported as % activation of signal), % at 10 µM; P26358; in the data active = inhibition above about 50%
Scp-1 conf: confirmation of human Scp-1 phosphatase inhibitors. shares compounds with Scp1 inh. recombinant SCP-1 catalytic domain, phosphate release, malachite green absorbance. inhibition, % at 20 µM. hit rate 61% among 2,500;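 also: plate controls were DMSO with enzyme for no effect and buffer wells lacking enzyme for full effect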
Scp-1 MG ctr: colorimetric interference in Scp-1 counter-screen; 2,500 tested, under 10 active; shares compounds with Scp1 inh; apparent inhibition (interference), % at 20 µM; Colorimetric interference counterscreen, malachite green absorbance 630 nm;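 also: compounds added after enzyme reaction finished so only phosphate colour detection is probed; plate controls were DMSO wells with completed Scp-1 reaction for no effect and substrate wells lacking enzyme for full effect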
Scp1 DSF: Scp-1 (human) binding by thermal shift; shares compounds with Scp1 inh; Recombinant SCP1, Sypro Orange thermal shift Tm; thermal shift relative to vanadate control, % at 40 µM; hit rate 25% among 1,500;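 active = substances whose mean melting-temperature shift, as a percentage of the reference inhibitor's shift, reaches about 5.3%, limit read from the data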;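 also: 0% = Tm of DMSO wells and 100% = Tm with sodium orthovanadate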
DNMT1 inh conf: DNMT1 inhibition confirmation, single concentration | shares compounds with DNMT1 inh | DNMT1 molecular beacon HinP1I cleavage, fluorescence | inhibition, % at 10 µM | hit rate 8% among 2,300 | AID 602385;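 active = average inhibition of at least 30% in the single-concentration confirmation test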
DNMT1 interf: shows spectral interference in the DNMT1 beacon assay; shares compounds with DNMT1 inh; DNMT1 molecular beacon spectral interference counterscreen, fluorescence 485/520; activation (fluorescence interference), % at 10 µM; hit rate 1% among 2,300;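 active = activation of at least 30% at 10 µM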;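 also: DNMT1 catalytic domain with a HinP1I cleavage step and a FAM/dabcyl DNA beacon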
STEP conf: STEP (human) phosphatase inhibition, single concentration confirmation. shares compounds with STEP inh. recombinant STEP, OMFP fluorogenic substrate, fluorescence. inhibition, % at 20 µM. hit rate 32% among 520. AID 623866; call rule not given here;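 also: 0% = enzyme with substrate plus DMSO and 100% = substrate without enzyme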
* = called active by the depositor; ? = inconclusive; . = no result shown. In the library only some 1.9% were active in any assay of this set; here they are far more common.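 The calls were made as follows, unless noted: active = inhibition of at least 30% at 20 µM; inactive = the rest.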

SMILES	LMPTP block	SUMO HTRF inh	SUMO1 PPI mod	Scp1 inh	STEP inh	DNMT1 inh	Scp-1 conf	Scp-1 MG ctr	Scp1 DSF	STEP conf	others
C/C=C\C=C/C(=O)Nc1cccc(C2=NOC3(C2)C[C@@H](C(N)=O)N(C(=O)C2(C)CC2)C3)c1 (stereo partly drawn)	-1	4	-3	-3	1	-14	.	.	.	.
Fc1cccc(F)c1[B-](F)(F)F	-3	.	1	-12	1	2	.	.	.	.
Cc1cccc(Nc2nn3c(=O)c4ccccc4nc3s2)c1	47	-27	7	106*	96*	94*	69*	-22	-10	29*	DNMT1 inh conf=13;DNMT1 interf=3
COc1cccc(NC(=O)COC(=O)CCC(=O)c2cccs2)c1	-1	.	6	8	4	-1	.	.	.	.
O=C(Nc1ccc([N+](=O)[O-])cc1Cl)c1cccc([N+](=O)[O-])c1	0	.	-8	.	-1	7	.	.	.	.
O=C(N/N=C/c1ccccc1F)c1cc2c(ccc3ccccc32)o1	36	26	10	103*	97*	82*	67*	-11	-18	11	DNMT1 inh conf=6;DNMT1 interf=0
CCOc1ccc(/C=N/NC(=O)c2cc3c(OC)cccc3[nH]2)cc1	25	35	15	79*	89*	83*	58*	-13	6.4*	41*	DNMT1 inh conf=4;DNMT1 interf=-3
Cc1c(CC(=O)O)c(=O)oc2c(C)c3occ(-c4ccc(Br)cc4)c3cc12	2	10	23	52*	69*	4	62*	-7	-17	6
CCOC(=O)C1=CCN(S(=O)(=O)c2ccc(C)cc2)C1c1ccc(Cl)c(Cl)c1 (stereo not drawn)	1	.	4	.	0	-13	.	.	.	.
CCn1c(=S)sc2c(=O)n(CC(=O)Nc3ccccc3C(F)(F)F)c(C)nc21	67*	-5	8	68*	87*	28	26	-17	.	8
CCN(c1ccccc1)S(=O)(=O)c1cc(C(=O)O)ccc1C	60*	-4	12	56*	95*	85*	46*	-15	0	19	DNMT1 inh conf=0;DNMT1 interf=1
COC(=O)c1ccccc1NC(=O)C1CCN(C(=O)c2ccc(OC)cc2)CC1	0	-4	-3	3	5	2	.	.	.	.
CCOc1ccc(N=C2NC(=O)S/C2=C\c2ccc(Cl)cc2)cc1	47	46	-4	112*	51*	84*	41*	-10	-2	33	DNMT1 inh conf=0;DNMT1 interf=-6
COc1cccc(N2[C@@H](CC(=O)O)c3ccc(/C=C/C(=O)O)cc3S2(=O)=O)c1	8	.	9	70*	50*	102*	54*	-15	-2	36*	DNMT1 inh conf=1;DNMT1 interf=1
O=C(CSc1nc(-c2ccc(F)cc2)nc2c1Cc1ccccc1O2)Nc1cccc(C(=O)O)c1	88*	?	108*	89*	97*	99*	.	.	.	13*	DNMT1 inh conf=6;DNMT1 interf=-14
O=c1c(C=Nc2ccc(Cl)cc2)c[nH]n1-c1cccc(Cl)n1	62*	-6	-9	102*	79*	75*	99*	0	-3	2	DNMT1 inh conf=2;DNMT1 interf=-6
O=S(=O)(Nc1ccccc1)c1cccc2nsnc12	58*	12	-14	78*	84*	44	59*	-11	-16	40*
O=C(N/N=C/c1ccc(Br)s1)c1cccc([N+](=O)[O-])c1	91*	6	31	99*	94*	71*	76*	-14	1	56*	DNMT1 inh conf=1;DNMT1 interf=0
CCC(Oc1ccccc1OC)C(=O)Nc1ccc2c(c1)OCCO2 (stereo not drawn)	0	14	3	1	0	0	.	.	.	.
O=C(NNc1ncnc2ccccc12)c1cccc(Cl)c1	6	24	1	100*	38*	2	91*	-7	-11	1
O=C(COc1ccc(/C=N/NC(=O)c2ccccc2O)cc1)Nc1ccccc1	67*	46	1	65*	85*	-4	65*	2	-11	24*
O=C(COc1ccccc1[N+](=O)[O-])N/N=C/C=C/c1ccco1	1	-11	-14	-7	2	2	.	.	.	.
Cc1ccc2ccccc2[n+]1CCCS(=O)(=O)[O-]	0	12	-10	18	0	4	.	.	.	.
CCOC(=O)c1c(N)n(CC(C)NC(=O)C2CC2)c2nc3ccccc3nc12 (stereo not drawn)	.	27	.	.	.	.	.	.	.	.
COc1ccc(NC(=O)c2sc3nc(C)cc(C)c3c2N)cc1	0	-2	-31	-2	1	-1	.	.	.	.
SMILES	LMPTP block	SUMO HTRF inh	SUMO1 PPI mod	Scp1 inh	STEP inh	DNMT1 inh	Scp-1 conf	Scp-1 MG ctr	Scp1 DSF	STEP conf	others
O=C(O)CN1C(=O)/C(=C\c2cc(Br)ccc2OCc2ccc(F)cc2)SC1=S	4	35	8	8	6	24	.	.	.	.
CN(C)c1ccc(C(=O)OCC(=O)Nc2ccc(S(N)(=O)=O)cc2)cc1	18	7	58*	99*	40*	7	75*	-16	11*	101*
O=C(O)CCc1ccc(-c2cccs2)n1CCc1ccccc1	2	12	1	-5	-2	2	.	.	.	.
COC(=O)c1ccc(C(=O)Nc2ccc3c(c2)C(=O)NC3=O)cc1	31	21	95*	75*	94*	-4	47*	-12	6.0*	2
Cc1nnc2sc(-c3ccc(NC(=O)c4ccc(-c5ccc(Cl)cc5Cl)o4)cc3)nn12	56*	.	31	36	95*	65*	.	.	.	60*	DNMT1 inh conf=8;DNMT1 interf=1
COc1cc(C(=O)Nc2ccc(S(=O)(=O)Nc3ncccn3)cc2)c([N+](=O)[O-])cc1OC	0	14	-11	-3	-1	-1	.	.	.	.
CCOC(=O)c1ccc(NC(=O)c2ccccc2N(C)S(=O)(=O)c2ccccc2)cc1	1	-7	4	-17	-1	-9	.	.	.	.
Cc1ccc(NC(=O)Nc2ccon2)cc1Cl	0	-3	1	-2	-2	1	.	.	.	.
C=C1CC(COc2ccc3c(C)c(Cl)c(=O)oc3c2)(c2ccccc2)OC1=O (stereo not drawn)	3	.	-11	-8	3	15	.	.	.	.

High-throughput results (PubChem)
